Results from paper PMC7775634 (Cell reports, 2020).
Ends that are not written are not given here. * marks the point of attachment. Biotin = O=C1N[C@H]2[C@H](CS[C@H]2CCCCC(=O)*)N1; Rhodamine = not defined here

Key:
[1] = target: T1, Cdc15 F-BAR domain (E30K E152K) (Schizosaccharomyces pombe, UniProt Q09822, E152K/E30K); assay: Isothermal titration calorimetry; format: binding, S. pombe
T1 sequence (Q09822 19-312 E30K/E152K): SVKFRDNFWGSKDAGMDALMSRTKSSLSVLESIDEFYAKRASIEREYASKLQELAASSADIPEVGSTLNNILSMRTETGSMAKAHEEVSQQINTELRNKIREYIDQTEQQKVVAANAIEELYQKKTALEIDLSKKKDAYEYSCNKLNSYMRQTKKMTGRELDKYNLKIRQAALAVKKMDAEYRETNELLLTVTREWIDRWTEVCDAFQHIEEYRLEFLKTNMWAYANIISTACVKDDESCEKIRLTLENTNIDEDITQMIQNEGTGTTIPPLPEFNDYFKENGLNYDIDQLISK

Cdc15 F-BAR domain = assay: Binding between purified Cdc15 F-BAR domain and recombinant CN; design: species or system S. pombe
[2] = test system: Cdc15 phosphostate in cells; settings: FK506-treated cells; ref Martín-García et al., 2018; cited from earlier work
Imp2 F-BAR domain = assay: In vitro binding assay; design: species or system S. pombe; settings: biotin-labeled peptide; streptavidin pull down; SDS-PAGE, Coomassie
Method in brief: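 Biotinylated test peptide (0.10 μM) and purified F-BAR domain (0.05 μM) were mixed with streptavidin resin. Incubation was 1 h at 4°C in 50 mM Tris pH 7.4, 250 mM NaCl, 0.1% NP-40. Resin was washed thoroughly. Bound protein was resolved by SDS-PAGE and stained with Coomassie blue.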

[3] = target: T2, GFP-Cdc15 F-BAR domain (residues 19-312) (S. pombe, UniProt Q09822 19-312); assay: recruitment to giant unilamellar vesicles, fluorescence microscopy
T2 sequence (looked up): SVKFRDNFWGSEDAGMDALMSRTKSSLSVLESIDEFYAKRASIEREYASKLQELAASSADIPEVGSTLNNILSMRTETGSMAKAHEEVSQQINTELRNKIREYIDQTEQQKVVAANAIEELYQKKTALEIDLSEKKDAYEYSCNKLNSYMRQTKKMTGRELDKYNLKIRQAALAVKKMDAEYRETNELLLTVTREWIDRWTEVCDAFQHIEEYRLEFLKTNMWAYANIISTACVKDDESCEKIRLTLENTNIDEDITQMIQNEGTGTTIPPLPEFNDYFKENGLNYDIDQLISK

[4] = phosphorylated; ref Bhattacharjee et al., 2020; cited from earlier work

Which Kd [1] does the source give for TPTPSARRTIGPRAPKSKTTY [Cdc12 peptide] here?
The Kd was 5 µM.

For “recombinant CN: Calcineurin produced by co-expressing Ppb1 as a 6xHis fusion (catalytic subunit), Cnb1 (regulatory subunit), and Cam1 (calmodulin)”, which “binding to purified Cdc15 F-BAR domain” value (Cdc15 F-BAR domain) is on record?
The value was “did not detect binding”.

With `C=CC[C@@H]1/C=C(\C)C[C@H](C)C[C@H](OC)[C@H]2O[C@@](O)(C(=O)C(=O)N3CCCC[C@H]3C(=O)O[C@H](/C(C)=C/[C@@H]3CC[C@@H](O)[C@H](OC)C3)[C@H](C)[C@@H](O)CC1=O)[C@H](C)C[C@@H]2OC` [FK506] as the molecule, how does the Cdc15 phosphostate [2] read?
The Cdc15 phosphostate was “Cdc15 phosphostate changes”.

Which “interaction with Imp2 F-BAR domain” value (Imp2 F-BAR domain) does the source give for “Cdc12 peptide (residues 20–40): Cdc12 (residues 20–40) peptide synthesized with an N-terminal biotin modification, used for binding assays (Biotin-TPTPSARRTIGPRAPKSKTTY)” here?
Its value is “did not interact”.

Does Rhodamine-TPTPSARRTIGPRAPKSKTTY (reading uncertain) [Rhodamine-Cdc12(aa20-40) peptide] bind [3]?
Result: binds

B1: Cdc15 (E30K E152K): Full-length FLAG-Cdc15 (E30K E152K) co-expressed with kinase Pom1 (protein, UniProt Q09822 1-927, looked up, variant E30K E152K)
chain: MEVNGVSQSEAAPYVTKSSVKFRDNFWGSKDAGMDALMSRTKSSLSVLESIDEFYAKRASIEREYASKLQELAASSADIPEVGSTLNNILSMRTETGSMAKAHEEVSQQINTELRNKIREYIDQTEQQKVVAANAIEELYQKKTALEIDLSKKKDAYEYSCNKLNSYMRQTKKMTGRELDKYNLKIRQAALAVKKMDAEYRETNELLLTVTREWIDRWTEVCDAFQHIEEYRLEFLKTNMWAYANIISTACVKDDESCEKIRLTLENTNIDEDITQMIQNEGTGTTIPPLPEFNDYFKENGLNYDIDQLISKAPSYPYSSSRPSASASLASSPTRSAFRPKTSETVSSEVVSSPPTSPLHSPVKPVSNEQVEQVTEVELSIPVPSIQEAESQKPVLTGSSMRRPSVTSPTFEVAARPLTSMDVRSSHNAETEVQAIPAATDISPEVKEGKNSENAITKDNDDIILSSQLQPTATGSRSSRLSFSRHGHGSQTSLGSIKRKSIMERMGRPTSPFMGSSFSNMGSRSTSPTKEGFASNQHATGASVQSDELEDIDPRANVVLNVGPNMLSVGEAPVESTSKEEDKDVPDPIANAMAELSSSMRRRQSTSVDDEAPVSLSKTSSSTRLNGLGYHSRNTSIASDIDGVPKKSTLGAPPAAHTSAQMQRMSNSFASQTKQVFGEQRTENSARESLRHSRSNMSRSPSPMLSRRSSTLRPSFERSASSLSVRQSDVVSPAPSTRARGQSVSGQQRPSSSMSLYGEYNKSQPQLSMQRSVSPNPLGPNRRSSSVLQSQKSTSSNTSNRNNGGYSGSRPSSEMGHRYGSMSGRSMRQVSQRSTSRARSPEPTNRNSVQSKNVDPRATFTAEGEPILGYVIALYDYQAQIPEEISFQKGDTLMVLRTQEDGWWDGEIINVPNSKRGLFPSNFVQTV
modifications: full-length FLAG tag
Which membrane binding [4] does the source give for B1 here?
Its membrane binding is “did not bind membrane”.
